Test results taken from ChEMBL document CHEMBL1137377, “Evaluation of azasterols as anti-parasitics” (J Med Chem, 2006).

Tests used:
[1] = test system: Trypanosoma brucei rhodesiense; assay: Antitrypanosomal activity against Trypanosoma brucei rhodesiense trypomastigotes; type: functional; conditions: read-out: ED50 (the source's name)
Outline: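 Bloodstream-form STIB900 trypomastigotes grown in HMI-18 + 15% HIFCS at 37 °C, 5% CO2. Seeded at 2 × 10^5/mL onto drug dilutions (top 30 µg/mL) for 72 h. Alamar Blue read 5-6 h later by fluorescence (ex/em 530/585 nm). ED50 by curve fitting.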

[2] = test system: KB; assay: Cytotoxicity against KB cell line; type: functional; conditions: Homo sapiens, read-out: TD50 (the source's name)
[3] = test system: Leishmania donovani; assay: Antileishmanial activity against Leishmania donovani amastigotes in CD1 mouse macrophage; type: functional, organism-based; conditions: read-out: ED50 (the source's name)
Outline: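 Peritoneal macrophages from starch-induced CD1 mice, kept 24 h in RPMI1640 + 10% HIFCS at 37 °C, 5% CO2. Infected with L. donovani MHOM/ET/67/L82 amastigotes from hamster spleen at 5 parasites:1 macrophage. After 24 h, drug exposure for 5 days, overlay replaced day 3. Top concentration 30 µg/mL, quadruplicate. Slides methanol-fixed, Giemsa-stained, counted microscopically. ED50 by curve fitting.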

[4] = test system: Plasmodium falciparum; assay: Antimalarial activity against Plasmodium falciparum 3D7; type: functional, organism-based
Outline: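 Synchronized ring-stage 3D7 culture at 1% parasitemia in RPMI 1640, 5% hematocrit, 37 °C, 5% CO2. Top final drug concentration 30 µg/mL. After 24 h, (3H)-hypoxanthine added (0.2 µCi/well), then 48 h further incubation. Plates freeze/thawed and harvested, and hypoxanthine uptake counted. ED50 by curve fitting.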

[5] = test system: Trypanosoma cruzi; assay: Antitrypanosomal activity against Trypanosoma cruzi trypomastigotes in CD1 mouse macrophage; type: functional; conditions: read-out: ED50 (the source's name)
Outline: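 Starch-induced CD1 peritoneal macrophages plated at 4 × 10^5/mL, infected after 24 h with T. cruzi Tulahuan LAC-Z trypomastigotes. 24 h later, drug exposure for 3 days. ED50 by curve fitting.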

[6] = test system: Plasmodium falciparum; assay: Antimalarial activity against Plasmodium falciparum K1; type: functional, organism-based; conditions: read-out: ED50 (the source's name)
[7] = read-out: ED50 (the source's name)

| EC50 [1] | EC50 [3] | EC50 [4, 7] | EC50 [5] | EC50 [6] | EC50 ([4]; read-out: EC50) | SMILES | CC50 [2] |
| --- | --- | --- | --- | --- | --- | --- | --- |
| 24 µM | > 65 µM | 60 µM | 42.2 µM | 9.6 µM | – | COC(=O)CNC(=O)[C@@H](C)[C@H]1CC[C@H]2C3CC=C4C[C@@H](OC(C)=O)CC[C@]4(C)[C@H]3CC[C@]12C (some centres undefined) | > 653 µM |
| 0.607 µM | > 55 µM | 21.5 µM | > 55 µM | 2.87 µM | – | COC(=O)CCCCCCCNC(=O)[C@@H](C)[C@H]1CC[C@H]2C3CC=C4C[C@@H](OC(C)=O)CC[C@]4(C)[C@H]3CC[C@]12C (some centres undefined) | > 552 µM |
| 9.15 µM | > 62 µM | 16.2 µM | 4.7 µM | 11.6 µM | – | COC(=O)CCCNC(=O)[C@@H](C)[C@H]1CC[C@H]2C3CC=C4C[C@@H](OC(C)=O)CC[C@]4(C)[C@H]3CC[C@]12C (some centres undefined) | > 615 µM |
| 6 µM | > 63 µM | 17.4 µM | 3.46 µM | 19.1 µM | – | COC(=O)CCNC(=O)[C@@H](C)[C@H]1CC[C@H]2C3CC=C4C[C@@H](OC(C)=O)CC[C@]4(C)[C@H]3CC[C@]12C (some centres undefined) | 597 µM |
| 0.308 µM | – | 0.349 µM | 2.64 µM | 0.062 µM | – | COC(=O)CCCCCCCNC[C@@H](C)[C@H]1CC[C@H]2C3CC=C4C[C@@H](O)CC[C@]4(C)[C@H]3CC[C@]12C (some centres undefined) | 6.17 µM |
| 2.15 µM | – | 1.31 µM | < 2.41 µM | 0.5 µM | – | COC(=O)CCCCCNC[C@@H](C)[C@H]1CC[C@H]2C3CC=C4C[C@@H](O)CC[C@]4(C)[C@H]3CC[C@]12C (some centres undefined) | 6.09 µM |
| 0.012 µM | 3.19 µM | 15.4 µM | 24.7 µM | – | – | COC(=O)CCCNC[C@@H](C)[C@H]1CC[C@H]2C3CC=C4C[C@@H](OC(C)=O)CC[C@]4(C)[C@H]3CC[C@]12C (some centres undefined) | 19.2 µM |
| 3.01 µM | > 60 µM | 0.74 µM | 2.43 µM | 8.43 µM | – | COC(=O)CCCCNC(=O)[C@@H](C)[C@H]1CC[C@H]2C3CC=C4C[C@@H](OC(C)=O)CC[C@]4(C)[C@H]3CC[C@]12C (some centres undefined) | > 598 µM |
| 7.91 µM | > 57 µM | 14.4 µM | 10.8 µM | 1.26 µM | – | COC(=O)CCCCCCNC(=O)[C@@H](C)[C@H]1CC[C@H]2C3CC=C4C[C@@H](OC(C)=O)CC[C@]4(C)[C@H]3CC[C@]12C (some centres undefined) | > 566 µM |
| 54.6 µM | > 65 µM | > 65 µM | 12.6 µM | – | – | CC(=O)O[C@H]1CC[C@@]2(C)C(=CCC3[C@@H]4CC[C@H]([C@H](C)CNCCCC(=O)O)[C@@]4(C)CC[C@@H]32)C1 (some centres undefined) | 505 µM |
| 3.45 µM | > 58 µM | 21.3 µM | 2.54 µM | 19.8 µM | – | COC(=O)CCCCCNC(=O)[C@@H](C)[C@H]1CC[C@H]2C3CC=C4C[C@@H](OC(C)=O)CC[C@]4(C)[C@H]3CC[C@]12C (some centres undefined) | > 582 µM |
| 0.033 µM | 21.9 µM | 7.37 µM | 20.5 µM | – | – | COC(=O)CCCCCNC[C@@H](C)[C@H]1CC[C@H]2C3CC=C4C[C@@H](OC(C)=O)CC[C@]4(C)[C@H]3CC[C@]12C (some centres undefined) | 15.6 µM |
| 49.8 µM | 29.2 µM | – | 39.8 µM | – | 45.6 µM | C[C@H](C(=O)NCCCC(=O)O)[C@H]1CC[C@H]2C3CC=C4C[C@@H](O)CC[C@]4(C)[C@H]3CC[C@]12C (some centres undefined) | 616 µM |

The next lines start with the compound.

| SMILES | EC50 [1] | EC50 [3] | EC50 [4, 7] | EC50 [5] | EC50 [6] | EC50 ([4]; read-out: EC50) | CC50 [2] |
| --- | --- | --- | --- | --- | --- | --- | --- |
| COc1cc([C@@H]2c3cc4c(cc3[C@H](O)[C@H]3COC(=O)[C@H]23)OCO4)cc(OC)c1OC [PODOFILOX] | – | – | – | – | 0.1 µM | – | 0.001 µM |
| COC(=O)CNC[C@@H](C)[C@H]1CC[C@H]2C3CC=C4C[C@@H](O)CC[C@]4(C)[C@H]3CC[C@]12C (some centres undefined) | 4.91 µM | – | 40.6 µM | < 2.75 µM | 22.2 µM | – | 45 µM |
| C[C@H](CNCCCCCCCC(=O)O)[C@H]1CC[C@H]2C3CC=C4C[C@@H](O)CC[C@]4(C)[C@H]3CC[C@]12C (some centres undefined) | 10.6 µM | 26.4 µM | > 63 µM | 38.4 µM | – | – | > 633 µM |
| C[C@H](CNCCCCCCC(=O)O)[C@H]1CC[C@H]2C3CC=C4C[C@@H](O)CC[C@]4(C)[C@H]3CC[C@]12C (some centres undefined) | 47.6 µM | > 65 µM | > 65 µM | 44.9 µM | – | – | 72 µM |
| CC(=O)O[C@H]1CC[C@@]2(C)C(=CCC3[C@@H]4CC[C@H]([C@H](C)CNCCCC[C@H](NC(=O)OCc5ccccc5)C(=O)OCc5ccccc5)[C@@]4(C)CC[C@@H]32)C1 (some centres undefined) | 0.619 µM | – | 0.839 µM | 1.71 µM | 0.069 µM | – | 29.8 µM |
| C[C@H](CNCCCC[C@H](NC(=O)OCc1ccccc1)C(=O)O)[C@H]1CC[C@H]2C3CC=C4C[C@@H](O)CC[C@]4(C)[C@H]3CC[C@]12C (some centres undefined) | > 50 µM | – | 16.7 µM | 9.52 µM | 6.29 µM | – | > 504 µM |
| COC(=O)CCCNC[C@@H](C)[C@H]1CC[C@H]2C3CC=C4C[C@@H](O)CC[C@]4(C)[C@H]3CC[C@]12C (some centres undefined) | 5.05 µM | – | 7.53 µM | < 2.57 µM | 1.95 µM | – | 1.55 µM |
| C[C@H](CNCC[C@H](NC(=O)OC(C)(C)C)C(=O)O)[C@H]1CC[C@H]2C3CC=C4C[C@@H](O)CC[C@]4(C)[C@H]3CC[C@]12C (some centres undefined) | > 56 µM | – | 36.6 µM | < 2.08 µM | 38.1 µM | – | > 563 µM |
| COC(=O)[C@H](CCCCNC[C@@H](C)[C@H]1CC[C@H]2C3CC=C4C[C@@H](OC(C)=O)CC[C@]4(C)[C@H]3CC[C@]12C)NC(=O)OCc1ccccc1 (some centres undefined) | 0.753 µM | – | 0.799 µM | < 1.71 µM | 0.215 µM | – | 5.35 µM |
